SR-BI DiI inh = blocks mouse SR-BI lipid uptake from DiI-HDL | Q61009 | ldlA[mSR-BI] CHO cells, DiI-HDL uptake fluorescence, 3 h | inhibition, % at 12.5 µM | actives 0.96% (n = 320,000);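 active = mean replicate inhibition of at least 70% and a set share of replicates each scoring 70 or more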;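 also: 0% = median of neutral control wells and 100% = median of positive control wells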
AHR act = activates the human aryl hydrocarbon receptor; P35869; AHR-responsive luciferase reporter cells, luminescence; activation, % at 5 µM; actives 2.5% (n = 320,000); AID 2796; in the data active = activation above about 47%;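 also: 0% = vehicle wells and 100% = reference agonist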
SR-BI uptake up = enhances SR-BI lipid uptake from DiI-HDL | CHO ldlA[mSR-BI] cells, DiI-HDL uptake fluorescence, 3 h; 100 = double the neutral-control signal | activation, % at 12.5 µM | actives 0.096% (n = 320,000) | AID 504775;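 active = mean replicate activation of at least 60% and every replicate at or above 60%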;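 also: 0% = median plate neutral-control signal and 100% = twice that signal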
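Test system: SR-BI-overexpressing, LDLR-lacking CHO cells. Measured by: DiI fluorescence, bottom read. Medium: Ham's F12 with 0.5% BSA, HEPES 25 mM, pH 7.4. Timing: 3 h uptake period with compound, 37 °C.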
GAA850 FXN act = frataxin GAA850 promoter activation. activation, % at 6 µM. actives 0.56% (n = 360,000). HEK293 lucGAA850 FXN promoter luciferase reporter, 24 h; percent of 10 µM SAHA response;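 active = activation above the average of all compounds screened plus 3 SD, cutoff fixed separately per campaign, cut at about 7.5% in these data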;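 also: 0% = DMSO wells and 100% = 10 µM SAHA wells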
GASC-1 inh = human JMJD2C demethylase inhibition | inhibition, % at 2.35 µM | actives 0.069% (n = 330,000) | AID 2099 | GST-JMJD2C(1-420) H3K9me3 demethylation, DELFIA europium | Q9H3R0;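 active = more than half of a compound's replicate wells show inhibition beyond 50%, single wells judged on their own value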;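 also: signal counts dimethyl H3K9 product captured on neutravidin plate; 0% = median of DMSO wells and 100% = 0.3 times that DMSO median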
Target sequence (Q9H3R0 1-420 limits assumed): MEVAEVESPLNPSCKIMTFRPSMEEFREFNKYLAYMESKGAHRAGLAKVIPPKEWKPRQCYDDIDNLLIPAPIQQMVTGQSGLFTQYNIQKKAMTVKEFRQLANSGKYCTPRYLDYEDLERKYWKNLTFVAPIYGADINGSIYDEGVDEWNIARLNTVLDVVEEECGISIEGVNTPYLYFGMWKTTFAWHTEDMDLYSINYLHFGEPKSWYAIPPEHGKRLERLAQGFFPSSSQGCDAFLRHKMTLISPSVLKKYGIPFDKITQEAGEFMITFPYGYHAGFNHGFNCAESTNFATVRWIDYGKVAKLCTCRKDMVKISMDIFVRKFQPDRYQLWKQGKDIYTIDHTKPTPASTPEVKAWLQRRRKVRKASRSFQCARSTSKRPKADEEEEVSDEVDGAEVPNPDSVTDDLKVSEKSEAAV
* marks the source's active call; other numbers are inactive results; ? = inconclusive; . = no result given. The list is not random: actives were taken first. Their share in the collection is about 3.7%.

SMILES	SR-BI DiI inh	AHR act	SR-BI uptake up	GAA850 FXN act	GASC-1 inh
COc1ccc(N2CCN(c3ccc(NC(=O)c4ccc5c(c4)OCO5)cc3C#N)CC2)cc1	-6.7	3.7	6.7	-0.4	-10.4
CCOc1ccc(C(=O)Nc2cccc3cccnc23)cc1	12.8	51.8*	-12.8	1.8	-1.6
COCOCCn1cc(CN2CCS(=O)(=O)N(Cc3ccc(-c4ccc(OC)nc4)cc3)C(C(C)C)C2=O)nn1 (stereo not drawn)	.	.	.	1.7	.
C/C=C(/C)C(=O)Nc1cccc(C2=NOC3(C2)C[C@@H](C(N)=O)N(C(=O)/C=C/CC)C3)c1 (stereo partly drawn)	21.8	0.6	-21.8	-1.0	14.8
Cc1[nH]c2ccccc2c1/C=N/NC(=O)CNC(=O)c1ccccc1	0.5	9.5	-0.5	0.4	-3.3
Cc1ccc(C)c(S(=O)(=O)Nc2ccc(C(=O)N3CCOCC3)cc2)c1	.	.	.	-0.5	.
COc1ccc(NC2c3ccccc3C(=O)N2c2cccnc2)cc1 (stereo not drawn)	2.3	2.6	-2.3	0.4	4.1
O=C(Nc1ccc(F)cc1)N1CCc2ccccc2C1	-5.5	69.2*	5.5	2.4	?
O=C(N/N=C/c1sc(N2CCOCC2)nc1-c1ccccc1)c1cccc(S(=O)(=O)N2CCCC2)c1	97.4*	0.8	-97.4	-7.8	-1.5
CN(C)/C=N/c1nc2nccc(-c3cccnc3)n2n1	7.3	57.9*	-7.3	-0.5	-5.0
Cc1cccc(/C(N)=N/OC(=O)c2cccs2)c1	-6.6	-2.6	6.6	2.8	-4.0
COc1ccc(-c2sc3cc(OC)c(OC)cc3c2C#CCO)cc1	48.7	18.5	-48.7	-0.1	.
O=C(NCc1ccc(Cl)cc1)C(=O)NCC(c1cccnc1)N1CCN(c2ccc(F)cc2)CC1 (stereo not drawn)	21.4	8.2	-21.5	-0.8	.
Cc1cccc2sc(NC(=O)c3ccc(Cl)s3)nc12	76.1*	48.3*	-76.1	1.0	-4.8
COc1cccc(OC)c1C(=O)Nc1ccc2c(c1)Cc1ccccc1-2	68.7	74.8*	-68.7	2.2	-4.7
CCN(CC)c1cc(C)c2cc(NC(=O)c3ccc(Br)o3)ccc2n1	73.3*	14.9	-73.3	1.1	1.1
C=CCOC(=O)C1=C(C)NC(=O)NC1c1ccc2c(c1)OCO2 (stereo not drawn)	-7.2	1.2	7.2	2.5	21.0
Cc1noc(C)c1COc1ccc(C(=O)NNC(=O)c2ccccc2O)cc1	95.1*	27.3	-95.1	-1.9	-15.1
CN(Cc1ccccc1)C(=O)c1cccc(NC(=O)Cc2cccc(NC(=O)C3CCN(C(=O)C4CC4)CC3)c2)c1	16.1	.	-16.1	0.8	.
O=C1C2=C(Nc3ccccc3SC2c2ccco2)c2ccccc21 (stereo not drawn)	44.6	70.3*	-44.6	0.6	-6.4
CCCOC(=O)c1c(-c2ccc(OC)cc2)oc2ccc(-c3ccc(OC)nc3)cc12	72.8*	-1.7	-72.8	2.7	6.0
CC1=NN(C(N)=S)C(=O)C1N=Nc1cccc(C)c1 (stereo not drawn)	.	64.2*	.	1.6	12.9
Nc1cc(-c2ccc(Cl)cc2)nn1-c1ccccc1	-12.6	-5.4	12.6	4.9	-32.4
COc1cc(NC(=S)NC(=O)c2c(OC)cccc2OC)ccc1NC(=O)c1cccs1	73.8*	12.9	-73.8	-4.2	-13.1
O=C(Nc1ccc(Br)cn1)c1cccc(C(=O)Nc2ccc(Br)cn2)c1	20.6	14.0	-20.6	3.0	9.0
SMILES	SR-BI DiI inh	AHR act	SR-BI uptake up	GAA850 FXN act	GASC-1 inh
O=C(Nc1nc2c(s1)CCCC2)c1cc(-c2ccncc2)nc2ccccc12	76.0*	29.8	-76.0	3.5	161.4
O=C(NC1CC(=O)N(c2ccccc2)C1)N1CCN(C(=O)c2ccco2)CC1 (stereo not drawn)	-16.5	-2.3	16.5	1.5	4.8
O=C(Nc1ccc(-c2csc(Nc3cccc(C(F)(F)F)c3)n2)cc1)c1cc([N+](=O)[O-])cc(C(F)(F)F)c1	91.9*	11.3	-91.9	1.7	0.5
Cc1ccccc1N(C(=O)c1snc(C(N)=O)c1N)C(C)C(=O)NC1CCCCC1 (stereo not drawn)	82.5*	-3.2	-82.5	-0.3	5.0
COc1ccc(-c2sc(NC(=O)c3ccc(C)cc3)nc2-c2ccc([N+](=O)[O-])cc2)cc1	90.5*	0.5	-90.5	0.5	2.8
CCc1cc2c(=O)c(-c3ccc4c(c3)OCCO4)coc2c(CN2CCCCC2C)c1O (stereo not drawn)	56.5	1.5	-50.0	2.7	0.5
Cc1cc(N/N=C/c2ccc(N(C)C)cc2)nc(NCc2ccccc2)n1	80.5*	9.0	-80.5	-1.5	-13.7
O=C1c2ccccc2C(=O)N1CCCCN(C(=O)c1cccc([N+](=O)[O-])c1)c1ccc(Cl)cc1	37.9	72.2*	-37.9	1.6	3.7
Cc1cc(C)c(C#N)c(SCc2ccccc2[N+](=O)[O-])n1	.	10.3	.	1.9	-1.4
COc1ccc(-c2oc3cccnc3c2/C=C/c2ccc(OC)c(OC)c2)cc1	66.9	47.1*	-66.9	1.6	19.2
Cc1noc(C)c1C(=O)OC(C)C(=O)c1c[nH]c2ccccc12 (stereo not drawn)	.	.	.	1.2	.
O=C1CC(SC(=Nc2ccccc2)Nc2ccccc2)C(=O)N1c1ccc(Cl)cc1 (stereo not drawn)	70.8*	3.0	-70.8	-2.8	-10.6
CCC(C)(C)NC(=O)C(c1ccccc1Cl)N(C(=O)CCC(=O)Nc1cc(C)on1)C1CC1 (stereo not drawn)	.	-0.5	.	-1.5	-10.4
O=C(O)c1ccc(N=Nc2c(O)[nH]c3ccc(Br)cc23)cc1	-5.4	13.8	5.4	3.9	14.7
Cc1ccc(C(=O)Nc2cccc(NC(=O)c3cccnc3)c2)cc1	.	-3.0	.	-2.1	5.8
CCN1C(=O)[C@H]2[C@@H](c3ccc(C)cc3)N3C(=O)N(c4cccc(F)c4)C(=O)[C@@]3(Cc3ccc(Cl)cc3)[C@H]2C1=O	-0.7	4.0	0.7	0.6	12.1
Cc1ccccc1N(C(=O)c1snc(C(N)=O)c1N)C(C(=O)NC1CCCCC1)c1ccc(O)cc1 (stereo not drawn)	.	6.1	.	3.0	25.5
Cc1ccc(Nc2nc3ccccc3n3nnnc23)cc1	12.4	51.6*	-12.4	3.6	-4.0
Cc1ccc(S(=O)(=O)N2CCN(C(=O)CNC(=O)c3ccc(Cl)cc3)CC2)cc1	-4.5	-1.1	4.5	1.1	7.4
Cc1cc(C)c(C(=O)COC(=O)CN2C(=O)NC3(CCCC3)C2=O)cc1C	8.1	-0.4	-8.1	1.5	-6.0
Cc1cccnc1NC(=O)c1c(O)c2ccccc2n(C)c1=O	-4.1	53.5*	4.1	1.9	-5.5
Cc1ccc(C(=O)Nc2cccnc2)cc1S(=O)(=O)N1CCCCCC1	4.5	76.7*	-4.5	0.6	35.7
N#C/C(=C\c1ccc(-c2ccc(C(=O)O)cc2)o1)C(=O)Nc1ccc(F)cc1	-8.8	77.2*	8.8	0.3	10.5
CCOC(=O)c1ccc(CNC(=O)C2CCC(=O)N(CCc3ccccc3)C2)o1 (stereo not drawn)	7.1	1.9	-7.1	-0.4	-21.3
COc1ccccc1NC(=O)Nc1nc(CC(=O)N2CCN(c3ccccc3)CC2)cs1	?	26.3	-71.1	-0.5	-6.2

High-throughput results deposited in PubChem by several laboratories.
